Laboratory results published in ChEMBL document CHEMBL1165950, “Design and synthesis of new potent anticancer pyrazoles with high FLT3 kinase inhibitory selectivity” (Bioorg Med Chem, 2010).

Tests used:
Type in all cases: functional
SF-295 [1] = assay: Cytotoxicity against human SF295 cells assessed as cell growth at 10 uM after 48 hrs by sulforhodamine B assay; conditions: SF-295, 48 h, read-out: Activity
SK-MEL-28 [2] = assay: Growth inhibition of human SK-MEL-28 cells after 48 hrs by sulforhodamine B assay; conditions: SK-MEL-28, 48 h; for CC50: read-out: LC50 (the source's name)
Method in brief: (§1)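 NCI 60-cell screen, five-dose mode. Cells grown in RPMI 1640 with 5% FBS and 2 mM L-glutamine and plated at 5000-40,000 cells/well according to doubling time. After 24 h preincubation, a Tz plate was TCA-fixed. Five concentrations (10-fold or 1/2 log dilutions) were applied for 48 h at 37 °C. SRB staining read at 515 nm. IC50 taken from [(Ti-Tz)/(C-Tz)]×100 = 50.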

SK-MEL-28 [3] = assay: Cytotoxicity against human SK-MEL-28 cells assessed as cell growth at 10 uM after 48 hrs by sulforhodamine B assay; conditions: SK-MEL-28, 48 h, read-out: Activity
[4] = Cytotoxicity against human […] cells assessed as cell growth at 10 uM after 48 hrs by sulforhodamine B assay; conditions: read-out: Activity
HCC 2998 [5] = assay: Cytotoxicity against human HCC2998 cells assessed as cell growth at 100 nM after 48 hrs by sulforhodamine B assay; conditions: HCC 2998, 48 h, read-out: Activity
SK-MEL-28 [6] = assay: Cytotoxicity against human SK-MEL-28 cells assessed as cell growth at 0.001 uM after 48 hrs by sulforhodamine B assay; conditions: SK-MEL-28, 48 h, read-out: Activity
SR [7] = assay: Cytotoxicity against human SR cells assessed as cell growth at 0.01 uM after 48 hrs by sulforhodamine B assay; conditions: read-out: Activity
HCC 2998 [8] = assay: Cytotoxicity against human HCC2998 cells assessed as cell growth at 10 uM after 48 hrs by sulforhodamine B assay; conditions: HCC 2998, 48 h, read-out: Activity
SR [9] = assay: Cytotoxicity against human SR cells assessed as cell growth at 0.001 uM after 48 hrs by sulforhodamine B assay; conditions: read-out: Activity
RXF 393 [10] = assay: Cytotoxicity against human RXF393 cells assessed as cell growth at 10 uM after 48 hrs by sulforhodamine B assay; conditions: RXF 393, 48 h, read-out: Activity
ACHN = assay: Cytotoxicity against human ACHN cells assessed as cell growth at 0.01 uM after 48 hrs by sulforhodamine B assay; conditions: read-out: Activity
SF-295 [11] = assay: Cytotoxicity against human SF295 cells assessed as cell growth at 100 nM after 48 hrs by sulforhodamine B assay; conditions: SF-295, 48 h, read-out: Activity
RXF 393 [12] = assay: Growth inhibition of human RXF393 cells after 48 hrs by sulforhodamine B assay; conditions: RXF 393, 48 h; method in brief: as §1
NCI-H460 = assay: Cytotoxicity against human NCI-H460 cells assessed as cell growth at 1 uM after 48 hrs by sulforhodamine B assay; conditions: NCI-H460, 48 h, read-out: Activity
MCF7 [13] = assay: Cytotoxicity against human MCF7 cells assessed as cell growth at 0.001 uM after 48 hrs by sulforhodamine B assay; conditions: MCF7, 48 h, read-out: Activity
RXF 393 [14] = assay: Cytotoxicity against human RXF393 cells assessed as cell growth at 1 uM after 48 hrs by sulforhodamine B assay; conditions: RXF 393, 48 h, read-out: Activity
SK-MEL-28 [15] = assay: Cytotoxicity against human SK-MEL-28 cells assessed as cell growth at 100 nM after 48 hrs by sulforhodamine B assay; conditions: SK-MEL-28, 48 h, read-out: Activity
NCI-H226 [16] = assay: Growth inhibition of human NCI-H226 cells after 48 hrs by sulforhodamine B assay; conditions: NCI-H226, 48 h; for CC50: read-out: LC50 (the source's name); method in brief: as §1
PC-3 = assay: Cytotoxicity against human PC3 cells assessed as cell growth at 10 uM after 48 hrs by sulforhodamine B assay; conditions: PC-3, 48 h, read-out: Activity
MCF7 [17] = assay: Cytotoxicity against human MCF7 cells assessed as cell growth at 100 nM after 48 hrs by sulforhodamine B assay; conditions: MCF7, 48 h, read-out: Activity
HCT-116 = assay: Cytotoxicity against human HCT116 cells assessed as cell growth at 100 nM after 48 hrs by sulforhodamine B assay; conditions: HCT-116, 48 h, read-out: Activity
DU-145 = assay: Cytotoxicity against human DU145 cells assessed as cell growth at 0.01 uM after 48 hrs by sulforhodamine B assay; conditions: DU-145, 48 h, read-out: Activity
SR [18] = assay: Growth inhibition of human SR cells after 48 hrs by sulforhodamine B assay; method in brief: as §1
RXF 393 [19] = assay: Cytotoxicity against human RXF393 cells assessed as cell growth at 0.001 uM after 48 hrs by sulforhodamine B assay; conditions: RXF 393, 48 h, read-out: Activity
NCI-H226 [20] = assay: Cytotoxicity against human NCI-H226 cells assessed as cell growth at 1 uM after 48 hrs by sulforhodamine B assay; conditions: NCI-H226, 48 h, read-out: Activity
MDA-MB-435 = assay: Cytotoxicity against human MDA-MB-435 cells assessed as cell growth at 0.01 uM after 48 hrs by sulforhodamine B assay; conditions: MDA-MB-435, 48 h, read-out: Activity
KM12 = assay: Cytotoxicity against human KM12 cells assessed as cell growth at 10 uM; conditions: read-out: Activity
Method in brief: (§2)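 NCI-60 screen: cells grown in RPMI 1640 with 5% FBS and 2 mM L-glutamine, plated at 5000–40,000 cells/well according to doubling time, and preincubated 24 h at 37 °C, 5% CO2. The single 10 µM dose (DMSO stock) was added, then incubated 48 h. Cells were TCA-fixed and stained with 0.4% SRB, read at 515 nm, and growth % calculated against time-zero and control plates.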

NCI-H226 [21] = assay: Cytotoxicity against human NCI-H226 cells assessed as cell growth at 0.01 uM after 48 hrs by sulforhodamine B assay; conditions: NCI-H226, 48 h, read-out: Activity
SR [22] = assay: Cytotoxicity against human SR cells assessed as cell growth at 1 uM after 48 hrs by sulforhodamine B assay; conditions: read-out: Activity
HCC 2998 [23] = assay: Cytotoxicity against human HCC2998 cells assessed as cell growth at 1 uM after 48 hrs by sulforhodamine B assay; conditions: HCC 2998, 48 h, read-out: Activity
SR [24] = assay: Cytotoxicity against human SR cells assessed as cell growth at 100 nM after 48 hrs by sulforhodamine B assay; conditions: read-out: Activity
CAKI-1 = assay: Cytotoxicity against human Caki1 cells assessed as cell growth at 1 uM after 48 hrs by sulforhodamine B assay; conditions: CAKI-1, 48 h, read-out: Activity
CCRF-CEM = assay: Cytotoxicity against human CCRF-CEM cells assessed as cell growth at 10 uM; conditions: read-out: Activity
Method in brief: (§3)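 Single-dose NCI-60 screen at 10 µM. Cells were grown in RPMI 1640 with 5% FBS and 2 mM L-glutamine, then treated for 48 h at 37 °C. Protein was measured by SRB staining with absorbance at 515 nm. Percentage growth was recorded, and inhibition percentage was calculated as 100 minus growth percentage.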

SK-MEL-5 = assay: Cytotoxicity against human SK-MEL-5 cells assessed as cell growth at 1 uM after 48 hrs by sulforhodamine B assay; conditions: SK-MEL-5, 48 h, read-out: Activity
[25] = Cytotoxicity against human […] cells assessed as cell growth at 10 uM; conditions: read-out: Activity; method in brief: as §2
HOP-92 = assay: Cytotoxicity against human HOP92 cells assessed as cell growth at 10 uM; conditions: read-out: Activity; method in brief: as §3

Work on `Cc1cc(O)cc(-c2nn(CC#N)cc2-c2ccnc(-c3ccc(Oc4ccccc4)cc3)c2)c1` yielded a growth at 10 µM (SF-295 [1]) of -61%, a GI50 (SK-MEL-28 [2]) of 4.92 µM and a TGI (SK-MEL-28 [2]) of 17 µM. For the same compound, the CC50 (SK-MEL-28 [2]) was 41.4 µM, the growth at 10 µM (SK-MEL-28 [3]) was -100% and the growth at 10 µM [4] was -14%. For the same compound, the growth at 0.1 µM (HCC 2998 [5]) was 107%, the growth at 0.001 µM (SK-MEL-28 [6]) was 91% and the growth at 0.01 µM (SR [7]) was 95%. For the same compound, the growth at 10 µM (HCC 2998 [8]) was -95%, the growth at 0.001 µM (SR [9]) was 94% and the growth at 10 µM (RXF 393 [10]) was -87%. The growth at 0.01 µM (ACHN) was 95%, the growth at 0.1 µM (SF-295 [11]) was 87% and the GI50 (RXF 393 [12]) was 2.08 µM. The LC50 (concentration killing 50% of the starting cells) (RXF 393 [12]) was 8.92 µM, the TGI (RXF 393 [12]) was 4.31 µM and the growth at 1 µM (NCI-H460) was -79%. For the same compound, the growth at 0.001 µM (MCF7 [13]) was 92%, the growth at 1 µM (RXF 393 [14]) was -58% and the growth at 0.1 µM (SK-MEL-28 [15]) was 95%. It also gave a GI50 (NCI-H226 [16]) of 3.22 µM, a TGI (NCI-H226 [16]) of 12.2 µM and a CC50 (NCI-H226 [16]) of 64.5 µM. It also gave a growth at 10 µM (PC-3) of -60%, a growth at 0.1 µM (MCF7 [17]) of 95% and a growth at 0.1 µM (HCT-116) of 86%. The growth at 0.01 µM (DU-145) was 96%, the GI50 (SR [18]) was 3.77 µM and the LC50 (concentration killing 50% of cells) (SR [18]) was > 100 µM. For the same compound, the TGI (SR [18]) was 37.2 µM, the growth at 0.001 µM (RXF 393 [19]) was 88% and the growth at 1 µM (NCI-H226 [20]) was 6%. The growth at 0.01 µM (MDA-MB-435) was 95%, the growth at 10 µM (KM12) was 39.9% and the growth at 0.01 µM (NCI-H226 [21]) was 89%. For the same compound, the growth at 1 µM (SR [22]) was 16%, the growth at 1 µM (HCC 2998 [23]) was -94% and the growth at 0.1 µM (SR [24]) was 96%. The growth at 1 µM (CAKI-1) was -24%.
For `COc1cc(C)cc(-c2nn(CC#N)cc2-c2ccc(-c3cccc(C(C)=O)c3)nc2)c1`, the GI50 (SK-MEL-28 [2]) was 3.63 µM, the TGI (SK-MEL-28 [2]) was 93.6 µM and the CC50 (SK-MEL-28 [2]) was > 100 µM. For the same compound, the growth at 10 µM (SK-MEL-28 [3]) was -1%, the growth at 10 µM [4] was -21% and the growth at 0.1 µM (HCC 2998 [5]) was 81%. The growth at 10 µM (CCRF-CEM) was 15.4%, the growth at 0.001 µM (SK-MEL-28 [6]) was 92% and the growth at 0.01 µM (SR [7]) was 103%. The growth at 10 µM (HCC 2998 [8]) was -62%, the growth at 0.001 µM (SR [9]) was 97% and the growth at 1 µM (SK-MEL-5) was -13%. For the same compound, the growth at 10 µM (RXF 393 [10]) was -58%, the growth at 0.01 µM (ACHN) was 90% and the growth at 0.1 µM (SF-295 [11]) was 75%. It also gave a GI50 (RXF 393 [12]) of 1.49 µM, an LC50 (concentration killing 50% of the starting cells) (RXF 393 [12]) of 8.62 µM and a TGI (RXF 393 [12]) of 3.59 µM. For the same compound, the growth at 1 µM (NCI-H460) was -27%, the growth at 0.001 µM (MCF7 [13]) was 94% and the growth at 1 µM (RXF 393 [14]) was -58%. It also gave a growth at 0.1 µM (SK-MEL-28 [15]) of 74%, a GI50 (NCI-H226 [16]) of 4.29 µM and a TGI (NCI-H226 [16]) of 82.3 µM. For the same compound, the CC50 (NCI-H226 [16]) was > 100 µM, the growth at 10 µM (PC-3) was 1% and the growth at 0.1 µM (MCF7 [17]) was 69%. For the same compound, the growth at 10 µM [25] was 17.7%, the growth at 0.1 µM (HCT-116) was 78% and the growth at 0.01 µM (DU-145) was 98%. For the same compound, the GI50 (SR [18]) was 1.62 µM, the LC50 (concentration killing 50% of cells) (SR [18]) was > 100 µM and the TGI (SR [18]) was > 100 µM. For the same compound, the growth at 0.001 µM (RXF 393 [19]) was 90%, the growth at 1 µM (NCI-H226 [20]) was 29% and the growth at 0.01 µM (MDA-MB-435) was 94%. For the same compound, the growth at 10 µM (KM12) was 34.1%, the growth at 0.01 µM (NCI-H226 [21]) was 88% and the growth at 10 µM (HOP-92) was 48.4%. The growth at 1 µM (SR [22]) was 22%, the growth at 1 µM (HCC 2998 [23]) was -17% and the growth at 0.1 µM (SR [24]) was 57%.
